The list is not random: actives were taken first. Their share in the collection is about 1.8%.
PABP polyA inh: PABP-poly(A) binding inhibition | calls only at 35 µM | AID 2014 | PABP-poly(A) RNA binding, fluorescence polarization | 1% of 290,000 active | P11940;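 note: calls also rest on retests at 20 µM and on dose response follow-up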
Target sequence (P11940 whole entry, looked up): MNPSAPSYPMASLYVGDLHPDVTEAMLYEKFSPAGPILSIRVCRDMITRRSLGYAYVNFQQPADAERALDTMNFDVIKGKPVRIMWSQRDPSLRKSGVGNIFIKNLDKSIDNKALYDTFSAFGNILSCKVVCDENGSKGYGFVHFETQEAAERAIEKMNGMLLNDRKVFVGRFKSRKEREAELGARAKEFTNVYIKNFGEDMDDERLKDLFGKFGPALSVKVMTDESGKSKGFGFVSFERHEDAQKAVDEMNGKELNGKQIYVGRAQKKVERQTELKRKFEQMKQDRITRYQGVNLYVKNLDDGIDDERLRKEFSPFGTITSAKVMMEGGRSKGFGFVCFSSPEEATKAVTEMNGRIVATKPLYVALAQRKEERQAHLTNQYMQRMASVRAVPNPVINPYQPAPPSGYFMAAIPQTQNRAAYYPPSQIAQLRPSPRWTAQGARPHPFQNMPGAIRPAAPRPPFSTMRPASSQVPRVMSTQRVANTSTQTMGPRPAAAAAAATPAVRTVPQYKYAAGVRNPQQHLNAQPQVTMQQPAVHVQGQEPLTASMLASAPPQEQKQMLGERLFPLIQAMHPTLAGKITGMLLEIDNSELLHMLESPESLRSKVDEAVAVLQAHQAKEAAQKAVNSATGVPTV
PABP1 MLLE inh: blocks PAM2 peptide binding to the PABP1 MLLE domain | AID 588489 | GST-MLLE / FITC-PAM2 fluorescence polarization | 0.36% of 360,000 active | inhibition, % at 20 µM; in the data active = inhibition above about 35%, passing the limit was not always enough
eIF4H FP inh: inhibitors of RNA binding by human eIF4H; Q15056; eIF4H fluorescence polarization binding assay; inhibition, % at 35 µM; 0.94% of 290,000 active;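 note: calls also rest on retests at 20 µM and on dose response follow-up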
MT1-MMP act inh: MT1-MMP (human) activation inhibition; P50281; HT1080 RFP-PRO-GFP cells, GFP/RFP ratio fluorescence, overnight; percent of plate control window, DMSO zero; GFP/RFP ratio change, % at 20 µM; 0.061% of 360,000 active; AID 651647;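 active = GFP/RFP ratio change of at least 30% with cell ATP level not reduced by more than half and red fluorescence within 50% of control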
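Assay system – RFP-PRO-GFP reporter HT1080 cells · Compound dosing – single dose of 20 µM compound, 1% DMSO final · Incubation – overnight compound exposure at 37 °C · Measure – GFP/RFP fluorescence ratio · Benchmarks – DMSO wells and RFP-L50D-GFP cells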
SKN-1 block: inhibitors of C. elegans SKN-1; C. elegans VP596 Pgst-4::GFP/RFP ratio, acrylamide-induced, 24 h; inhibition, % at 21.8 µM; 0.49% of 360,000 active; AID 624304;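 active = interference check ratio from 0.5 to 1.5 plus GFP to RFP signal ratio inhibition reaching or exceeding a fixed threshold, cut at about 30% in these data, passing the limit was not always enough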
MT1-MMP conf: validation of inhibitors of human MT1-MMP activation; 10% of 200 active; HT1080 RFP-PRO-GFP cells, GFP and RFP fluorescence ratio, overnight; shares compounds with MT1-MMP act inh; inhibition, % at 20 µM;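 active = inhibition of at least 50% in the primary cell screen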
Numbers stand for hits; . = inactive; ? = inconclusive; / = no result shown; + = active, no number. Unless noted, the rule behind the calls is not given here.

SMILES | PABP polyA inh | PABP1 MLLE inh | eIF4H FP inh | MT1-MMP act inh | SKN-1 block | MT1-MMP conf
Cc1cc2ccccc2n1CCNC(=O)Cc1cccc2ccccc12 | . | . | . | 43 | . | .
N#CCCN1CCCc2cc(N=Nc3ccc(C(F)(F)F)cc3)ccc21 | . | . | . | 32 | . | .
O=[N+]([O-])c1ccc(N2CCCCC2)s1 | . | . | . | 32 | . | .
CN(c1cc2c(c3c1ccn3C)C1CCC2C1)C1CCCCC1 (stereo unspecified) | / | . | / | 35 | . | .
Cc1nc2cc(-c3sccc3-n3cccc3)nn2c(C)c1C | . | . | . | . | . | /
O=C(N/N=C/C1CC=CCC1)c1cc2ccccc2cc1O (stereo unspecified) | . | . | . | 35 | . | .
C=C1N(C)c2cc([N+](=O)[O-])c(N)cc2C1(C)C | . | . | . | 36 | . | .
O=C(Nc1ccc(F)cc1)C(CCc1ccccc1)N1CCN(C(=O)c2ccco2)CC1 (stereo unspecified) | / | / | / | . | . | /
c1nc(NCc2ccc3c(c2)OCO3)c2cc(-c3ccoc3)ccc2n1 | / | . | / | . | . | /
CCN(CC(=O)Nc1c(F)cccc1F)C(=O)c1nc2nc(C)cc(C)n2n1 | / | . | / | . | . | /
O=C(Nc1ccc(S(=O)(=O)Nc2nccs2)cc1)c1ccc(S(=O)(=O)N2CCOCC2)cc1 | . | . | . | . | . | /
Cc1ccccc1C1=C/C(=C(\SS/C(C(=O)c2ccc(OCC(=O)O)c(Cl)c2Cl)=C2\C=C(c3ccccc3C)SS2)C(=O)c2ccc(OCC(=O)O)c(Cl)c2Cl)SS1 | / | . | / | 34 | . | .
CC(C)(C)OC(=O)n1cc(/C=N/NC(=O)c2ccco2)c2ccccc21 | . | . | . | . | . | /
CCn1c2ccccc2nc2cc3c(cc21)c(Cl)c(=O)c1ccccc13 | / | . | / | 36 | . | .
O=[N+]([O-])c1cc(Br)c(O)c(C=Nc2ccc(N3CCOCC3)cc2)c1 | . | . | . | 40 | . | .
CCCS(=O)(=O)NCc1ccc2c(c1)cc(C)n2C | . | . | . | 34 | 53 | .
CCCCCc1c(O)nc(SCCN(C)C)[nH]c1=O | . | . | . | . | . | /
Cc1cc(C(C)(C)C)c(OC(=O)[C@@H]2OC(c3ccccc3)=C[C@H]2c2ccccc2)c(C(C)(C)C)c1 | / | . | / | . | . | /
O=C(/C=C(\c1ccc(Cl)cc1)n1cncn1)c1ccc(Cl)cc1 | . | . | . | 31 | . | .
Nc1nc(Nc2cccc(F)c2)nc2ccccc12 | . | . | . | 35 | . | .
Cc1ccccc1NS(=O)(=O)c1nnc(NC(=O)CC(C)C)s1 | . | . | . | . | . | /
Nc1cc(S(=O)(=O)Nc2ccccc2Cl)ccc1N1CCCCC1 | / | . | / | . | . | /
Cc1cc(C)c(S(=O)(=O)/N=C2\C=C(NS(=O)(=O)c3ccccc3)C(=O)c3ccccc32)c(C)c1 | . | . | . | 41 | . | .
COc1ccc(Cl)cc1Nc1nc(N)c2ccccc2n1 | . | . | . | . | . | /
Cc1[nH]n(-c2ccccc2)c(=O)c1N=Nc1nccs1 | . | . | . | 32 | . | .
SMILES | PABP polyA inh | PABP1 MLLE inh | eIF4H FP inh | MT1-MMP act inh | SKN-1 block | MT1-MMP conf
CCCCCCCCN1C(=O)[C@H](CC(=O)N2CCCCC2)C[C@@]2(C(=O)OCC)CCCC=C12 | / | / | / | . | . | /
Cc1c(C(=O)OCC(=O)NCC2CCCO2)oc2ccccc12 (stereo unspecified) | / | . | / | 33 | . | .
O=S(=O)(O)c1cc(O)c(N=Nc2ccc(O)cc2O)c2ccccc12 | / | . | / | 64 | . | 50
Cc1cc(C)nc(NC(=O)c2cccs2)n1 | . | . | . | . | . | /
COc1cc(NS(=O)(=O)c2ccc(C)cc2)c2c(c1N)C(=O)c1ccccc1C2=O | / | . | / | 47 | 36 | .
C=CCN(c1ccc(F)cc1)S(=O)(=O)c1cc(C(=O)NC2CC2)ccc1Cl | / | . | / | . | . | /
COc1ccccc1C(=O)NC(=S)/C=C1/N(C)c2ccccc2C1(C)C | . | . | . | 55 | . | .
O=C(O)c1cccc(N2C(=O)c3cc([N+](=O)[O-])cc4cc([N+](=O)[O-])cc(c34)C2=O)c1 | + | . | 68 | 42 | . | .
CCC(C)(C)n1nnnc1C(C(C)C)N(Cc1cccnc1)Cc1ccco1 (stereo unspecified) | . | . | . | . | . | /
COc1ccccc1C(=O)N/C(=C\c1cn(S(=O)(=O)N(C)C)c2ccccc12)C(=O)N1CCN(C)CC1 | / | . | / | . | . | /
Brc1cccc(/C=N/Nc2nc(N3CCCCC3)nc(N3CCCCC3)n2)c1 | . | / | . | / | / | /
Cc1ccc(C)c(Nc2nc(N)c3ccccc3n2)c1 | . | . | . | 31 | . | .
CCC(=O)N1CCC1(C)C(=O)Nc1ccc(F)cc1 (stereo unspecified) | / | . | / | 34 | . | .
COc1ccc(NC(=O)CCSc2ccc(C)cc2)cc1S(=O)(=O)Nc1ccccc1Cl | . | . | . | . | . | /
CN1C2=CC=CC=CC2=[N+](C)C12C=CC(=[N+]([O-])[O-])C=C2[N+](=O)[O-] (stereo unspecified) | . | . | . | 39 | . | .
CCN1C(=O)/C(=c2\o/c(=C3\C=Cc4ccccc4N3CC)c(=O)n2CC)SC1=S | . | . | . | . | . | /
Cc1ccccc1-c1cc2nc(NCc3cccnc3)n(C)c(=O)c2s1 | / | . | / | . | . | /
O=C1CN(c2ccccc2Cl)C(=O)CN1c1ccccc1Cl | . | . | . | . | . | /
COc1ccc(C#Cc2ccc(C3=CC(=O)CC(C)(C)C3=O)cc2)cc1 | / | . | / | . | . | /
CCOC(=O)[C@]12CCCC=C1N(Cc1ccccc1)C(=O)[C@H](CC(=O)N1CCN(C(=O)c3ccco3)CC1)C2 | / | / | / | . | . | /
Cc1cc2cc(CNC(=S)NCc3ccccc3)ccc2n1C | . | . | . | 46 | 36 | .
CCN1C[C@@H]2[C@@H]3C(=O)N(C)C(=O)[C@@H]3[C@](Cc3ccccc3)(C(=O)OC)N2C1=NC1CCCCC1 | / | . | / | . | . | /
Cc1ccc2oc3ccccc3c(=O)c2c1 | / | . | / | . | . | /
Cc1cc2cc(CNC(=O)c3ccc(S(=O)(=O)N4CCCCC4)cc3)ccc2n1C | . | 49 | . | 40 | 62 | .
C=CCOC(=O)C1=C(C)OC(N)=C(C#N)C1c1ccc2c(c1)OCO2 (stereo unspecified) | . | . | . | . | . | /
O=C(NCCCn1ccnc1)c1cccnc1 | . | . | . | 32 | . | .

Assay outcomes: PubChem BioAssay, Sanford-Burnham Center for Chemical Genomics
